The record followed here is ChEMBL document CHEMBL5380775, “Visible-Light-Controlled Histone Deacetylase Inhibitors for Targeted Cancer Therapy” (J Med Chem, 2023).

Active and inactive are the calls of the source.

The subject of data set [1] is HeLa. Description: Anticancer activity against human HeLa cells assessed as inhibition of cell growth incubated for 48 hrs in dark by MTS assay. In kind it is functional, cell-based. The method, boiled down: (§1)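 HeLa cells in DMEM with 10% FBS, seeded at 5 × 10³ cells/well 24 h before treatment. Dark stocks heated to 60 or 80 °C. Light stocks preilluminated 3 min at 380 nm (11 mW/cm²). Stocks diluted in DMEM to 20× final, final DMSO 0.5%. Exposure 24 or 48 h. MTS read 2 h at 37 °C, absorbance 490 nm; % of nontreated cells.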

Data set [2] relates to HeLa. Put plainly: Anticancer activity against human HeLa cells assessed as inhibition of cell growth incubated for 48 hrs in presence of illumination with 380 nm light by MTS assay. In kind it is functional, cell-based. The method, boiled down:
as §1

A short description of data set [3]: Stability of compound in DMSO assessed as half life at 25 to 50 uM in presence of illumination with 380 to 550 nm light. In kind it is physicochemical. The settings on record: dose 25-50 µM. The method, boiled down: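 Solutions of 25–50 μM in DMSO illuminated 2 min at the cis-forming wavelength. Absorbance then followed at fixed intervals in the dark at room temperature, at the wavelength of largest isomer difference. Half-life from an exponential-decay fit.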

Data set [4] relates to HeLa. Put plainly: Anticancer activity against human HeLa cells assessed as reduction in cell viability upto 100 uM incubated for 48 hrs in dark by MTS assay. In kind it is functional, cell-based. The method, boiled down: as §1
In general terms: Tetrazolium dyes change colour on reduction, which living cells bring about.

The test system of data set [5] is HT-29. Put plainly: Cytotoxicity against human HT-29 cells assessed as reduction in cell viability at 50 uM incubated for 48 hrs in dark condition by MTS assay. In kind it is functional, cell-based. The gist of the method: (§2)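 HT29 and MCF7 cells in DMEM with 10% FBS, seeded at 1 × 10⁴ cells/well; compound added 24 h later. Dark stocks heated to 60 or 80 °C; light stocks preilluminated 3 min at 380 or 550 nm. Tested at 50 μM, final DMSO 0.5%, for 48 h. MTS read 2 h at 37 °C, absorbance 490 nm; viability as % of nontreated cells.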

Data set [6] concerns MCF7. Put plainly: Cytotoxicity against human MCF7 cells assessed as reduction in cell viability at 50 uM incubated for 48 hrs in dark condition by MTS assay. In kind it is functional, cell-based. The gist of the method:
as §2

The test system of data set [7] is KG-1. Put plainly: Cytotoxicity against human KG-1 cells assessed as reduction in cell viability at 50 uM incubated for 48 hrs in dark condition by celltiter glo assay. In kind it is functional, cell-based. The method, boiled down:
(§3)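 KG1 suspension cells grown in IMDM with 20% FBS, 1 × 10⁴ cells/well. Dark stocks heated to 60 or 80 °C; light stocks preilluminated 3 min at 380 or 550 nm. Exposure 50 μM for 48 h. CellTiter-Glo added, 10 min at room temperature, luminescence read; % of nontreated cells.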
(In general: Cellular ATP, detected with luciferase, serves as a proxy for viable cell number.)

Data set [8] has as its system HT-29. Description: Cytotoxicity against human HT-29 cells assessed as reduction in cell viability at 50 uM incubated for 48 hrs in presence of illumination with 380 nm light by MTS assay. In kind it is functional, cell-based. The method, boiled down: as §2
Data set [9] concerns MCF7. Description: Cytotoxicity against human MCF7 cells assessed as reduction in cell viability at 50 uM incubated for 48 hrs in presence of illumination with 380 nm light by MTS assay. In kind it is functional, cell-based. The method, boiled down:
as §2

In data set [10] the test system is KG-1. Put plainly: Cytotoxicity against human KG-1 cells assessed as reduction in cell viability at 50 uM incubated for 48 hrs in presence of illumination with 380 nm light by celltiter glo assay. In kind it is functional, cell-based. The method, boiled down:
as §3

Data set [11] deals with HT-29. Put plainly: Cytotoxicity against human HT-29 cells assessed as reduction in cell viability at 50 uM incubated for 48 hrs in presence of illumination with 550 nm light by MTS assay. In kind it is functional, cell-based. The method, boiled down: as §2
Data set [12] deals with MCF7. Description: Cytotoxicity against human MCF7 cells assessed as reduction in cell viability at 50 uM incubated for 48 hrs in presence of illumination with 550 nm light by MTS assay. In kind it is functional, cell-based. The method, boiled down: as §2
Data set [13] deals with KG-1. Description: Cytotoxicity against human KG-1 cells assessed as reduction in cell viability at 50 uM incubated for 48 hrs in presence of illumination with 550 nm light by celltiter glo assay. In kind it is functional, cell-based. The gist of the method: as §3
In data set [14] the test system is HeLa. Description: Anticancer activity against human HeLa cells assessed as inhibition of cell growth incubated for 24 hrs in dark condition by MTS assay. In kind it is functional, cell-based. The method, boiled down: as §1
Data set [15] has as its target Histone deacetylase (Homo sapiens) (UniProt Q13547+O15379+Q9UBN7+Q92769+Q9UQL6+Q8WUI4+Q9BY41+Q96DB2+P56524+Q9UKV0+Q969S8). Description: Inhibition of HDAC in human HeLa cells at 50 uM incubated for 3 hrs by fluorescence based analysis. In kind it is cell-based. The gist of the method: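 Live-cell HDAC assay: HeLa in DMEM/10% FBS, 15 × 10³ cells/well, seeded 24 h before. Compound added at 50 μM final, either heat-relaxed to trans (60 or 80 °C, dark) or LED-illuminated 3 min. Boc-Lys(Ac)-AMC substrate at 100 μM final, 3 h at 37 °C. […] Fluorescence ex 380/em 460 nm. Activity as % of untreated cells after no-substrate blank subtraction.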

Data set [16] in a line: Stability of the compound assessed as half life in buffer. In kind it is physicochemical.
Data set [17] can be described thus: Stability of the compound assessed as half life in DMEM by HPLC analysis. In kind it is physicochemical. The gist of the method: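 10 mM DMSO stock illuminated 2 min (LED array plate at maximum power, e.g. 380 nm at 11 mW/cm²), then diluted to 10 μM in DMEM with 0.1% DMSO. Kept at 37 °C in an incubator in the dark; samples taken at fixed intervals and analysed by HPLC. Cis thermal half-life obtained by fitting the decay to an exponential function.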

In data set [18] the target is T1, Histone deacetylase 1 (Homo sapiens, UniProt Q13547). Put plainly: Inhibition of human recombinant HDAC1 using Boc-Lys(Ac)-AMC as substrate incubated for 1 hrs in presence of illumination with 420 nm light by fluorescence based assay.
Data set [19] concerns the target T1, Histone deacetylase 1. Put plainly: Inhibition of human recombinant HDAC1 using Boc-Lys(Ac)-AMC as substrate at 0.003 to 10 uM incubated for 1 hrs in dark by fluorescence based assay. Particulars: dose 0.003-10 µM. The method, boiled down:
(§4)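 Recombinant human HDAC1 at 8 ng/well with Boc-Lys(Ac)-AMC 15 μM in Tris buffer pH 8 with 0.1 mg/mL BSA. Compound 10 μM to 3 nM, 1 h at room temperature. Dark: stocks heated to 60 or 80 °C. Light: stocks preilluminated 3 min, then continuous 550 nm at 6 mW/cm². […] Fluorescence ex 380/em 460 nm, blank-subtracted.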

The target in data set [20] is T1, Histone deacetylase 1. Put plainly: Inhibition of human recombinant HDAC1 using Boc-Lys(Ac)-AMC as substrate incubated for 1 hrs in presence of illumination with 380 nm light by fluorescence based assay.
In data set [21] the target is T1, Histone deacetylase 1. Put plainly: Inhibition of human recombinant HDAC1 using Boc-Lys(Ac)-AMC as substrate incubated for 1 hrs in dark by fluorescence based assay.
Data set [22] concerns the target T1, Histone deacetylase 1. Put plainly: Inhibition of human recombinant HDAC1 using Boc-Lys(Ac)-AMC as substrate incubated for 1 hrs in presence of illumination with 550 nm light by fluorescence based assay.
Data set [23] deals with T1, Histone deacetylase 1. Description: Inhibition of human recombinant HDAC1 using Boc-Lys(Ac)-AMC as substrate at 0.003 to 10 uM incubated for 1 hrs in presence of illumination with 550 nm light by fluorescence based assay. The settings on record: dose 0.003-10 µM. The gist of the method:
as §4

Setting [24] is: in the assay text read “380 nm light” for “550 nm light”.

T1 sequence (Q13547 whole entry): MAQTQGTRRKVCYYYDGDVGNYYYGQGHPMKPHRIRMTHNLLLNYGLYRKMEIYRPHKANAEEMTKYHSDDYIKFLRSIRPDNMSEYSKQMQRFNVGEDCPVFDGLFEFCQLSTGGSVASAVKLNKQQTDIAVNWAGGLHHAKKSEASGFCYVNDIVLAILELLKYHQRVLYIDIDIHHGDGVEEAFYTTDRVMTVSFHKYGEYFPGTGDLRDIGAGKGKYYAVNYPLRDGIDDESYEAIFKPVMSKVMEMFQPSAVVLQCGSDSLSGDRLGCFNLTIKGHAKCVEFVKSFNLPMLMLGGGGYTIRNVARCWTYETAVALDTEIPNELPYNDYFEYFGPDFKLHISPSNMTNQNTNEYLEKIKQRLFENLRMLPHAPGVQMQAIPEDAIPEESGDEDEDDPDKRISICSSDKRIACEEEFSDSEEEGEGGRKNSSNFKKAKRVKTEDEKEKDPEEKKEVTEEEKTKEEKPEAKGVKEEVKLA

By half-life is commonly meant the time needed for the level to fall by half in the phase considered. In the case of `COc1ccc(/N=N/c2ccc(CCC(=O)Nc3ccccc3N)cc2)cc1`, the inhibition result in data set [1] was “inactive”. Moreover, the outcome in data set [2] was inactive. Besides, in data set [3], the half-life at up to 50 µM is 20.1 h.
As for `COc1ccc(/N=N/c2ccc(C(=O)Nc3ccccc3N)cc2)cc1`, the inhibition entry in data set [1] is “inactive”. Also, the half-life at up to 50 µM in data set [3] is 20.8 h.
As to `COc1ccc(/N=N/c2ccc(/C=C/C(=O)Nc3cc(-c4cccs4)ccc3N)cc2)cc1`, the result in [4], in [5], in [6] and in data set [7] was inactive. Moreover, the outcome in [8], in [9], in data set [10], in [11] (setting [24]), in [12] and in [13] was Active. Moreover, the inhibition entry in [14] was “inactive”. For the same molecule, the inhibition result in data set [15] is “Active”. In addition, the half-life at up to 50 µM in data set [3] is 4.5 h.
With `COc1ccc(/N=N/c2ccc(/C=C/C(=O)NO)cc2)cc1`, the half-life in data set [16] was 2.7 h. Moreover, the half-life at up to 50 µM in data set [3] is 2.7 h.
Consider `COc1ccc(/N=N/c2ccc(/C=C/C(=O)Nc3ccccc3N)cc2)cc1`, for which the outcome in data set [4], in data set [5], in [6] and in data set [7] was inactive. For the same molecule, the half-life in data set [17] turned out to be 0.667 h. The result in [8], in [9], in [10], in data set [11] (setting [24]), in data set [12] and in data set [13] was Active. Moreover, in data set [15], the inhibition result was “Active”. Besides, the half-life at up to 50 µM in [3] was 3.1 h.
Usually IC50 stands for the concentration that inhibits the measured activity by half. For `CN(C)c1cc(F)c(/N=N/c2c(F)cc(/C=C/C(=O)Nc3ccccc3N)cc2F)c(F)c1`, the IC50 in [18] turned out to be 1200 nM. Besides, the inhibition result in data set [19] was “inactive”. In addition, in data set [3], the half-life at up to 50 µM is 5.4 h.
Consider `COc1ccc(/N=N/c2ccc(/C=C/C(=O)Nc3ccccc3N)cc2Cl)c(Cl)c1`, for which the inhibition result in [1] and in [2] was “inactive” in each case. Besides, in [3], the half-life at up to 50 µM is 4.3 h.
For `COc1cc(F)c(/N=N/c2c(F)cc(C(=O)Nc3ccccc3N)cc2F)c(F)c1`, the half-life in data set [17] was 113 h. The result in data set [5], in data set [6] and in [7] was inactive. The outcome in [8], in data set [9], in data set [10], in [11], in [12] and in data set [13] was Active. Further, the inhibition result in [15] is “Active”. In addition, in data set [3], the half-life at up to 50 µM is 1010 h.
For `COc1ccc(/N=N/c2ccc(/C=C/C(=O)Nc3ccccc3N)cc2F)c(F)c1`, in data set [20], the IC50 is 460 nM. Moreover, the inhibition entry in data set [1] and in [2] was “inactive” in each case. For the same molecule, the half-life at up to 50 µM in data set [3] is 9.9 h.
Consider `COc1cc(F)c(/N=N/c2c(F)cc(/C=C/C(=O)NO)cc2F)c(F)c1`, for which the half-life at up to 50 µM in [3] was 218 h.
With `COc1cc(Cl)c(/N=N/c2c(Cl)cc(C(=O)Nc3ccccc3N)cc2Cl)c(Cl)c1`, the inhibition entry in data set [21], in data set [22], in data set [19] and in data set [23] was “inactive” each time. For the same molecule, in data set [3], the half-life at up to 50 µM is 8.3 h.
Consider `CN(C)c1ccc(/N=N/c2ccc(C(=O)Nc3ccccc3N)cc2)cc1`, for which the half-life at up to 50 µM in data set [3] was 0.0717 h.
With `CN(C)c1cc(Cl)c(/N=N/c2c(Cl)cc(/C=C/C(=O)Nc3ccccc3N)cc2Cl)c(Cl)c1`, in data set [18], the IC50 was found to be 5000 nM. The half-life at up to 50 µM in data set [3] stood at 0.135 h.
Consider `COc1ccc(/N=N/c2ccc(C(=O)NO)cc2)cc1`, for which, in [3], the half-life at up to 50 µM is 18.7 h.
Turning to `COc1cc(F)c(/N=N/c2c(F)cc(/C=C/C(=O)Nc3ccccc3N)cc2Cl)c(Cl)c1`, the inhibition entry in data set [1] was “inactive”. The result in [5], in data set [6] and in [7] was inactive. Besides, the outcome in data set [8], in data set [9], in data set [10], in data set [11], in data set [12] and in data set [13] was Active. Further, the inhibition entry in data set [15] was “Active”. Besides, the half-life at up to 50 µM in [3] is 178 h.
On to `COc1cc(Cl)c(/N=N/c2c(Cl)cc(/C=C/C(=O)Nc3ccccc3N)cc2Cl)c(Cl)c1`, for which the inhibition result in [19] was “inactive”. In addition, in data set [3], the half-life at up to 50 µM is 13.8 h.
As for `COc1cc(F)c(/N=N/c2c(F)cc(/C=C/C(=O)Nc3ccccc3N)cc2F)c(F)c1`, the inhibition entry in data set [1] was “inactive”. The outcome in data set [5], in data set [6] and in [7] was inactive. In addition, the outcome in data set [8], in data set [9], in data set [10], in [11], in data set [12] and in data set [13] was Active. The inhibition entry in [15] is “Active”. Moreover, the half-life at up to 50 µM in data set [3] is 223 h.
